Active and inactive are the calls of the source. The rule behind the calls is not given here. Numbered stars: 1 amine (or outer) side, 2 acyl side, 3 side chain; on linkers, the order of the positions; unused ones are H or OH. Bridge positions count the residues as written; N and C are the ends. Square brackets hold non-standard residues; d marks the D form. Peptide text beside a SMILES is read from it. I, II: the chains in the order shown. * marks the point of attachment. Hexanoyl(6-succinimido-3yl) = O=C1CC([*:1])C(=O)N1CCCCCC(=O)[*:2]; Dolaproine = CO[C@@H]([C@@H]1CCCN1)[C@@H](C)C(=O)O; X2 = O=C([C@H](CC1=CSC2C=CC=CC12)N[*:1])[*:2]; Dil = CC[C@H](C)[C@H](NC)[C@@H](CC(=O)O)OC; PABC = O=C(OCc1ccc(N[*:1])cc1)[*:2]; X3 = C[C@@H](N*)[C@@H](O)c1ccccc1; Cit = NC(=O)NCCC[C@H](N)C(=O)O; PEG4 = NCCOCCOCCOCCOCCC(=O)O; NMeV = CN[C@H](C(=O)O)C(C)C; Nle = CCCC[C@H](N)C(=O)O
What was measured:
[1] = Cytotoxicity against human PC-3 cells assessed as inhibition of cell growth incubated for 72 hrs by CellTiter 96 aqueous assay; type: toxicity, cell-based
Outline: (§1)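 PC-3 or MDA-MB-231 cells were treated the day after seeding with serial dilutions, from 2000 nM for conjugates and 100 nM for MMAE, for 72 h. Then the assay was stopped, or run 72 h more after a medium change (single) or re-treatment (double). Controls got 0.05 % DMSO. Read-out was MTS absorbance at 490 nm after 90 min. IC50 by non-linear regression; ≥2 experiments, triplicates.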

[2] = Cytotoxicity against human cells MDA-MB-231 assessed as inhibition of cell growth incubated for 72 hrs by CellTiter 96 aqueous assay; type: toxicity, cell-based; conditions: MDA-MB-231 cells; outline: as §1
[3] = Cytotoxicity against human PC-3 cells assessed as inhibition of cell growth incubated with compound for 72 hrs followed by further incubated for 72 hrs (single treatment) by CellTiter 96 aqueous assay; type: toxicity, cell-based; outline: as §1
[4] = Cytotoxicity against human PC-3 cells assessed as inhibition of cell growth incubated for 72 hrs and followed by treated with compound continued incubation for further 72 hrs (double treatment) after retreatment of compound by CellTiter 96 aqueous assay; type: toxicity, cell-based; outline: as §1
[5] = Cytotoxicity against human MDA-MB-231 cells assessed as inhibition of cell growth incubated with compound for 72 hrs followed by further incubated for 72 hrs (single treatment) by CellTiter 96 aqueous assay; type: toxicity, cell-based; outline: as §1
[6] = Cytotoxicity against human MDA-MB-231 cells assessed as inhibition of cell growth incubated for 72 hrs and followed by treated with compound continued incubation for further 72 hrs (double treatment) after retreatment of compound by CellTiter 96 aqueous assay; type: toxicity, cell-based; outline: as §1
PC-3 [7] = assay: Antitumor activity against human PC-3 cells xenografted in mouse assessed as median survival day at 1 mg/kg, ip administration for 33 days; type: functional; conditions: time 33 day
PC-3 [8] = assay: Antitumor activity against human PC-3 cells xenografted in mouse assessed as reduction in tumour volume relative to control; type: functional; design: scale not given: the % may be the effect or the level left
Outline: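 Acute study in mice bearing subcutaneous PC-3 tumours. Single i.p. dose (0.1 mL) 9 days after inoculation, at a mean tumour volume of 62 mm³. Eight per group, randomized. Conjugates at 2 mg/kg MMAE-content, free MMAE at 1 mg/kg, in 5 % DMSO in water; solvent controls. Calliper volume V = ab²×π/6. Sacrifice at 20 % weight loss or 2000 mm³.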

[9] = Biodistribution in mouse xenografted with human PC-3 cells assessed as tumour environment incubated for 24 hrs by LC-HRMS; type: ADME, organism-based, Neoplasm; conditions: in vivo
Outline: (§2)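 Mice bearing PC-3 xenografts received a single 2 mg/kg i.p. dose. Blood, tumour, liver, kidneys, heart, lungs and pancreas were collected at 1, 6 and 24 h and pooled per group. Tissues were homogenised in water (1:2 w/v) and centrifuged. Released MMAE was measured by LC-HRMS and expressed as %ID/g (n = 3).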

[10] = Biodistribution in kidney mouse xenografted with human PC-3 cells incubated for 24 hrs by LC-HRMS; type: ADME, organism-based; conditions: in vivo
Outline: (§3)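 Mice bearing s.c. PC-3 tumours given a single i.p. dose of 2 mg/kg; 3 mice per time point, sampled at 1, 6 and 24 h. Blood, tumour, liver, kidneys, heart, lungs and pancreas pooled per group and homogenised in water (1:2 w/v); supernatants analysed for MMAE by LC-HRMS; expressed as %ID/g.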

[11] = Biodistribution in liver of mouse xenografted with human PC-3 cells incubated for 24 hrs by LC-HRMS; type: ADME, organism-based; conditions: in vivo; outline: as §3
[12] = Biodistribution in mouse pancreas xenografted with human PC-3 cells assessed as parent compound by LC-HRMS; type: ADME, organism-based; conditions: in vivo; outline: as §3
[13] = Biodistribution in mouse pancreas xenografted with human PC-3 cells by LC-HRMS relative to control; type: ADME, organism-based; conditions: in vivo
PC-3 [14] = assay: Antitumor activity against human PC-3 cells xenografted with mouse assessed as median survival days at 1 mg/kg, ip (reference value: 33 days)
[15] = biological target: T1, Gastrin-releasing peptide receptor (Homo sapiens, UniProt P30550); assay: Displacement of 125 I- [Tyr4] from bombesin receptor 2 in human PC-3 cells assessed as inhibition by radioligand displacement assay; type: cell-based
T1 sequence (P30550 whole entry): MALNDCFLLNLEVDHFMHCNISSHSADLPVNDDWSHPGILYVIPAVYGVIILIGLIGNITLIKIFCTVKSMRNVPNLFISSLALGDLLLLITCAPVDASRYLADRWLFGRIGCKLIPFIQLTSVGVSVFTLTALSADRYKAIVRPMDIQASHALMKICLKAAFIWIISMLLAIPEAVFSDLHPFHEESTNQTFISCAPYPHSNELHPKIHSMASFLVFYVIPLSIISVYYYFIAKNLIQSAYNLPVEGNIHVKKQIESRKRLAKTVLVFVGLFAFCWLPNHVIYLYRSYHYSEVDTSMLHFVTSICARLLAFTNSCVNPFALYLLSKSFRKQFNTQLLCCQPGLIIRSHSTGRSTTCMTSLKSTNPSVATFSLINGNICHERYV
Outline: (§4)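 Competition binding on membrane preparations from PC-3 or MDA-MB-231 cells against ¹²⁵I-[Tyr⁴]-bombesin, with conjugates at 10 μM–10 pM. IC50 was taken as the concentration giving 50 % inhibition of tracer binding.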

[16] = biological target: T1, Gastrin-releasing peptide receptor; assay: Displacement of 125 I- [Tyr4] from bombesin receptor 2 in human MDA-MB-231 cells assessed as inhibition by radioligand displacement assay; type: cell-based; outline: as §4
[17] = Drug uptake in mouse blood at ip administration xenografted with human PC-3 cells measured upto 24 hrs by LC-HRMS; type: ADME, organism-based; conditions: in vivo; outline: as §2
[18] = Drug uptake in mouse heart at ip administration xenografted with human PC-3 cells measured upto 24 hrs by LC-HRMS; type: ADME, organism-based; conditions: in vivo; outline: as §2
[19] = Drug uptake in mouse kidney at ip administration xenografted with human PC-3 cells measured upto 24 hrs by LC-HRMS; type: ADME, organism-based; conditions: in vivo; outline: as §2
[20] = Drug uptake in mouse liver at ip administration xenografted with human PC-3 cells measured upto 24 hrs by LC-HRMS; type: ADME, organism-based; conditions: in vivo; outline: as §2
[21] = Drug uptake in mouse lungs at ip administration xenografted with human PC-3 cells measured upto 24 hrs by LC-HRMS; type: ADME, organism-based, Lung; conditions: in vivo; outline: as §2
[22] = Drug uptake in mouse pancreas at ip administration xenografted with human PC-3 cells measured upto 24 hrs by LC-HRMS; type: ADME, organism-based; conditions: in vivo; outline: as §2
[23] = Toxicity in mouse xenografted with human PC-3 cells assessed as body weight loss at 1 mg/kg, ip administered relative to control; type: organism-based; conditions: in vivo, 2 mg/kg, in the assay text read “2 mg/kg” for “1 mg/kg”
Outline: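 Toxicity in mice bearing subcutaneous PC-3 tumours after a single i.p. dose 9 days post-inoculation. Free drug at 1 mg/kg, conjugates at 2 mg/kg MMAE-content, in 5 % DMSO in water; solvent controls; eight per group. Body weight followed periodically. Endpoint at 20 % weight loss; behaviour (activity, coat, stool, paleness) also scored.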

PC-3 [24] = assay: Antitumor activity against human PC-3 cells xenografted in mouse assessed as inhibition in tumour growth at 0.5 mg/kg, ip administered upto 23 days; type: functional, organism-based; conditions: time <= 23.0 day
Outline: (§5)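 Chronic study in mice bearing subcutaneous PC-3 tumours. Dosing began 8 days after cell inoculation, at a mean tumour volume of 93 mm³. Seven per group, randomized. Four i.p. doses (0.1 mL) on days 8, 11, 16 and 23 of 0.5 mg/kg MMAE-content, in 5 % DMSO in water for injection; controls got solvent. Tumour volume by calliper, V = ab²×π/6.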

PC-3 [25] = assay: Antitumor activity against human PC-3 cells xenografted in mouse assessed as reduction in tumour weight at 0.5 mg/kg, ip administered upto 23 days relative to control; type: functional; design: scale not given: the % may be the effect or the level left; conditions: time <= 23 day
PC-3 [26] = assay: Antitumor activity against human PC-3 cells xenografted in mouse assessed as reduction in tumour size at 0.5 mg/kg, ip administered upto 23 days relative to control; type: functional; design: scale not given: the % may be the effect or the level left; conditions: time <= 23 day; outline: as §5
[27] = Toxicity in mouse xenografted with human PC-3 cells assessed as change in body weight at 0.2 mg/kg, ip administered upto 23 days; type: organism-based; conditions: in vivo, 0.5 mg/kg, 552 h, in the assay text read “0.5 mg/kg” for “0.2 mg/kg”
Outline: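 Chronic dosing in mice bearing PC-3 xenografts. Free MMAE at 0.2 mg/kg (conjugates at 0.5 mg/kg MMAE-content), i.p. in 5 % DMSO in water on days 8, 11, 16 and 23 after inoculation. Seven per group; solvent controls. Body weight measured at the start and at periodic intervals.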

[28] = Toxicity in mouse xenografted with human PC-3 cells assessed as effect on liver 0.5 mg/kg, ip administered upto 23 days; conditions: in vivo, 552 h
PC-3 [29] = assay: Antitumor activity against human PC-3 cells xenografted with mouse assessed as median survival days at 2 mg/kg, ip (reference value: 33 days)

| SMILES | IC50 at 72 h [1] | IC50 at 72 h [2] | IC50 at 144 h [3] | IC50 at 144 h [4] | IC50 at 144 h [5] | IC50 at 144 h [6] | Activity (PC-3 [8]) | Drug uptake [9] | IC50 [15] | IC50 [16] | other results |
| --- | --- | --- | --- | --- | --- | --- | --- | --- | --- | --- | --- |
| CC[C@H](C)[C@@H]([C@@H](CC(=O)N1CCC[C@H]1[C@H](OC)[C@@H](C)C(=O)N[C@H](C)[C@@H](O)c1ccccc1)OC)N(C)C(=O)[C@@H](NC(=O)[C@@H](NC)C(C)C)C(C)C (H-[NMeV]V[Dil][Dolaproine]-X3) | 3.4 nM | 10.1 nM | 0.4 nM | 0.3 nM | 0.2 nM | 0.2 nM | 15.9% | Active |  |  | Survival (PC-3 [7]): 24.5 days; Drug uptake [10]: Active; Drug uptake [11]: Active; Drug uptake [12]: 10.1%; Drug uptake [13]: 3.55%; Survival (PC-3 [14]): 24.5 days |
| CCCC[C@H](NC(=O)[C@H](CC(C)C)NC(=O)[C@H](Cc1c[nH]cn1)NC(=O)CNC(=O)[C@@H](NC(=O)[C@H](C)NC(=O)[C@H](CC1=CSC2C=CC=CC12)NC(=O)[C@H](CCC(N)=O)NC(=O)[C@H](CC(N)=O)NC(=O)CCOCCOCCOCCOCCNC(=O)[C@H](CSC1CC(=O)N(CCCCCC(=O)N[C@@H](CCC(=O)O)C(=O)N[C@H](C(=O)N[C@@H](CCCNC(N)=O)C(=O)Nc2ccc(COC(=O)N(C)[C@H](C(=O)N[C@H](C(=O)N(C)[C@@H]([C@@H](C)CC)[C@@H](CC(=O)N3CCC[C@H]3[C@H](OC)[C@@H](C)C(=O)N[C@H](C)[C@@H](O)c3ccccc3)OC)C(C)C)C(C)C)cc2)C(C)C)C1=O)NC(C)=O)C(C)C)C(N)=O (stereo not given in full) (I: Ac-C[PEG4]NQ[X2]AVGHL[Nle]-NH2 / II: EV[Cit][PABC][NMeV]V[Dil][Dolaproine]-X3; linker I:1-II:N via Hexanoyl(6-succinimido-3yl)) | 53.9 nM | 501 nM | 15.6 nM | 11.8 nM | 48.7 nM | 46.4 nM |  |  | 93.6 nM | 106 nM | Drug uptake [17]: Not Active; Drug uptake [18]: Not Active; Drug uptake [19]: Not Active; Drug uptake [20]: Not Active; Drug uptake [21]: Not Active; Drug uptake [22]: Not Active |
| CC[C@H](C)[C@@H]([C@@H](CC(=O)N1CCC[C@H]1[C@H](OC)[C@@H](C)C(=O)N[C@H](C)[C@@H](O)c1ccccc1)OC)N(C)C(=O)[C@@H](NC(=O)[C@H](C(C)C)N(C)C(=O)OCc1ccc(NC(=O)[C@H](CCCNC(N)=O)NC(=O)[C@@H](NC(=O)[C@H](CCC(=O)O)NC(=O)CCCCCN2C(=O)CC(SC[C@H](NC(C)=O)C(=O)NCCOCCOCCOCCOCCC(=O)N[C@H](Cc3ccccc3)C(=O)N[C@@H](CCC(N)=O)C(=O)N[C@@H](CC3=CSC4C=CC=CC34)C(=O)N[C@@H](C)C(=O)N[C@H](C(=O)NCC(=O)N[C@@H](Cc3c[nH]cn3)C(=O)N[C@@H](CC(C)C)[C@@H](O)CC(=O)N[C@@H](CC(C)C)C(N)=O)C(C)C)C2=O)C(C)C)cc1)C(C)C (stereo not given in full) | 29.3 nM | 299 nM | 6 nM | 4 nM | 41 nM | 39.9 nM | 34.2% | Active | 58.2 nM | 70.4 nM | Activity [23]: < 20%; Activity (PC-3 [24]): Active; Activity (PC-3 [25]): 26%; Activity (PC-3 [26]): 48%; Activity [27]: Toxic; Activity [28]: Non-Toxic; Survival (PC-3 [29]): 42 days |

Source: ChEMBL document CHEMBL6071141, “In vitro and in vivo evaluation of Bombesin-MMAE conjugates for targeted tumour therapy” (Eur J Med Chem, 2024)
